Measured values from ChEMBL document CHEMBL1138222, “9-Benzylidene-naphtho[2,3-b]thiophen-4-ones as novel antimicrotubule agents-synthesis, antiproliferative activity, and inhibition of tubulin polymerization” (J Med Chem, 2006).
pEC50, pIC50: −log10 of the molar value.

Legend:
K562 = assay: Antiproliferative activity against human K562 cell line; format: functional, cell-based
Tubulin = Tubulin (Sus scrofa, UniProt P02554+P02550); assay: Inhibition of tubulin polymerization in porcine brain
P388 [1] = assay: Antiproliferative activity against P388 ADR cells by XTT assay after 48 hrs; format: functional, cell-based; settings: Mus musculus, P388, 48 h
Summary of the method: (§1)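 Tumour cell lines were seeded at 1 × 10^3 to 8 × 10^4 cells/well for logarithmic growth and exposed to a concentration series for 48 h. Proliferation was read as cellular metabolic activity by XTT. IC50 came from dose-response curves by nonlinear regression, with at least two replicates.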

L1210 [2] = assay: Antiproliferative activity against L1210 VCR cells by XTT assay after 48 hrs; format: functional, cell-based; settings: Mus musculus, L1210, 48 h; summary of the method: as §1
P388 [3] = assay: Antiproliferative activity against P388 cells by XTT assay after 48 hrs; format: functional, cell-based; settings: Mus musculus, P388, 48 h; summary of the method: as §1
MDR = assay: Antiproliferative activity against LT12 MDR cells by XTT assay after 48 hrs; format: functional, cell-based; settings: Rattus norvegicus; summary of the method: as §1
cells = settings: Rattus norvegicus, LT12, 48 h
[4] = Cell cycle arrest in KB/HeLa cells by accumulation at G1 phase at 100 nM; format: functional, cell-based; settings: Homo sapiens
Summary of the method: (§2)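 Subconfluent KB/HeLa cells were treated with a concentration series for 24 h at 37 °C, then detached and fixed in 70% ethanol. DNA was stained with propidium iodide alongside RNase digestion and measured by flow cytometry. Phase fractions came from cell-cycle modelling software, and IC50 from nonlinear regression.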

[5] = Cell cycle arrest in KB/HeLa cells by accumulation at G1 phase at 31.6 nM; format: functional, cell-based; settings: Homo sapiens; summary of the method: as §2
RKO [6] = assay: Antiproliferative activity against RKO cells with ectopic-induced p27kip1-expression by XTT assay after 48 hrs; format: functional, cell-based; settings: Homo sapiens
Summary of the method: (§3)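 RKO colon adenocarcinoma cells carry an ecdysone-inducible p27kip1 vector. On day 1 they were plated with 3 µM ponasterone A (induced, 2 × 10^4 cells/well) or without it (not induced, 6 × 10^3 cells/well) and held 24 h at 37 °C. Compound or DMSO control was then added for 48 h at 37 °C, followed by a standard XTT read-out.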

[7] = Cell cycle arrest in KB/HeLa cells by accumulation at G1 phase at 316 nM; format: functional, cell-based; settings: Homo sapiens; summary of the method: as §2
[8] = Antiproliferative activity against KB/HeLa cells by XTT assay after 48 hrs; format: functional, cell-based; settings: Homo sapiens; summary of the method: as §1
[9] = Cell cycle arrest in KB/HeLa cells by accumulation at G2/M phase at 100 nM; format: functional, cell-based; settings: Homo sapiens; summary of the method: as §2
[10] = Cell cycle arrest in KB/HeLa cells by accumulation at G2/M phase; format: functional, cell-based; settings: Homo sapiens; summary of the method: as §2
[11] = Cell cycle arrest in KB/HeLa cells by accumulation at G2/M phase at 316 nM; format: functional, cell-based; settings: Homo sapiens; summary of the method: as §2
[12] = Cell cycle arrest in KB/HeLa cells by accumulation at G2/M phase at 10 nM; format: functional, cell-based; settings: Homo sapiens; summary of the method: as §2
[13] = Cell cycle arrest in KB/HeLa cells by accumulation at S phase at 10 nM; format: functional, cell-based; settings: Homo sapiens; summary of the method: as §2
[14] = Cell cycle arrest in KB/HeLa cells by accumulation at G2/M phase at 31.6 nM; format: functional, cell-based; settings: Homo sapiens; summary of the method: as §2
[15] = Cell cycle arrest in KB/HeLa cells by accumulation at G1 phase at 3.16 nM; format: functional, cell-based; settings: Homo sapiens; summary of the method: as §2
[16] = Cell cycle arrest in KB/HeLa cells by accumulation at S phase at 100 nM; format: functional, cell-based; settings: Homo sapiens; summary of the method: as §2
[17] = Cell cycle arrest in KB/HeLa cells by accumulation at S phase at 316 nM; format: functional, cell-based; settings: Homo sapiens; summary of the method: as §2
[18] = Cell cycle arrest in KB/HeLa cells by accumulation at G1 phase at 10 nM; format: functional, cell-based; settings: Homo sapiens; summary of the method: as §2
[19] = Cell cycle arrest in KB/HeLa cells by accumulation at S phase at 31.6 nM; format: functional, cell-based; settings: Homo sapiens; summary of the method: as §2
[20] = Cell cycle arrest in KB/HeLa cells by accumulation at S phase at 3.16 nM; format: functional, cell-based; settings: Homo sapiens; summary of the method: as §2
[21] = Cell cycle arrest in KB/HeLa cells by accumulation at G2/M phase at 1 nM; format: functional, cell-based; settings: Homo sapiens; summary of the method: as §2
[22] = Cell cycle arrest in KB/HeLa cells by accumulation at G2/M phase at 3.16 nM; format: functional, cell-based; settings: Homo sapiens
[23] = Cell cycle arrest in KB/HeLa cells by accumulation at G1 phase at 1 nM; format: functional, cell-based; settings: Homo sapiens; summary of the method: as §2
[24] = Cell cycle arrest in KB/HeLa cells by accumulation at S phase at 1 nM; format: functional, cell-based; settings: Homo sapiens; summary of the method: as §2
L1210 [25] = assay: Antiproliferative activity against L1210 cells by XTT assay after 48 hrs; format: functional, cell-based; settings: Mus musculus, L1210, 48 h; summary of the method: as §1
RKO [26] = assay: Antiproliferative activity against RKO cells by XTT assay after 48 hrs; format: functional, cell-based; settings: Homo sapiens; summary of the method: as §3
NCI-H460 = assay: Antiproliferative activity against NCI-H460 cells by XTT assay after 48 hrs; format: functional, cell-based; settings: Homo sapiens, NCI-H460, 48 h; summary of the method: as §1
SF-268 = assay: Antiproliferative activity against SF268 cells by XTT assay after 48 hrs; format: functional, cell-based; settings: Homo sapiens, SF-268, 48 h; summary of the method: as §1
SK-OV-3 = assay: Antiproliferative activity against SKOV3 cells by XTT assay after 48 hrs; format: functional, cell-based; settings: Homo sapiens, SK-OV-3, 48 h; summary of the method: as §1

`O=C1c2ccccc2/C(=C/c2ccc(O)cc2)c2sccc21` gave a pIC50 (K562) of 6.09.
Compound `O=C1c2ccccc2/C(=C/c2cc(Br)c(O)c(Br)c2)c2sccc21` has a pIC50 (K562) of 5.17.
In the case of `COc1ccc(CC(=O)Oc2c3ccccc3cc3sccc23)cc1`, the IC50 (Tubulin) was > 10 µM and the pIC50 (K562) was 4.82.
In the case of `CC[C@]1(O)C[C@@H]2CN(CCc3c([nH]c4ccccc34)[C@@](C(=O)OC)(c3cc4c(cc3OC)N(C)[C@H]3[C@@](O)(C(N)=O)[C@H](O)[C@]5(CC)C=CCN6CC[C@]43[C@@H]65)C2)C1` [VINDESINE], the pIC50 (P388 [1]) was 5.96, the pIC50 (L1210 [2]) was < 5.30 and the pIC50 (P388 [3]) was 8.00. For the same compound, the pIC50 (MDR) was 6.59 and the pIC50 (cells) was 9.00.
With `O=C1c2ccccc2/C(=C/c2c[nH]c3ccccc23)c2sccc21` the IC50 (Tubulin) was 2.8 µM and the pIC50 (K562) was 6.14.
`COc1ccc(COc2c3ccccc3cc3sccc23)cc1OC` gave an IC50 (Tubulin) of 3.98 µM and a pIC50 (K562) of 6.05.
With `COc1cc(COc2c3ccccc3cc3sccc23)cc(OC)c1OC` the IC50 (Tubulin) was > 10 µM and the pIC50 (K562) was 5.05.
For `CC(=O)O[C@H]1C(=O)[C@@]2(C)[C@H]([C@H](OC(=O)c3ccccc3)[C@]3(O)C[C@H](OC(=O)[C@H](O)[C@@H](NC(=O)c4ccccc4)c4ccccc4)C(C)=C1C3(C)C)[C@]1(OC(C)=O)CO[C@@H]1C[C@@H]2O` [PACLITAXEL], the Activity [4] was 1.2%, the Activity [5] was 31.1% and the pIC50 (RKO [6]) was < 5.52. The Activity [7] was 0.3%, the pIC50 [8] was 8.00 and the Activity [9] was 87.8%. For the same compound, the pEC50 [10] was 7.31, the Activity [11] was 90.8% and the Activity [12] was 8.5%. It also gave an Activity [13] of 26.6%, an Activity [14] of 19% and an Activity [15] of 63.6%. For the same compound, the Activity [16] was 11%, the pIC50 (P388 [1]) was < 5.30 and the Activity [17] was 8.9%. The pIC50 (L1210 [2]) was < 5.30, the Activity [18] was 64.8% and the Activity [19] was 49.9%. It also gave an Activity [20] of 27%, a pIC50 (P388 [3]) of 7.40 and an Activity [21] of 10.1%. It also gave an Activity [22] of 9.4%, an Activity [23] of 63.2% and a pIC50 (MDR) of 6.40. For the same compound, the Activity [24] was 26.7%.
Compound `COc1ccc2[nH]cc(/C=C3/c4ccccc4C(=O)c4ccsc43)c2c1` has a pIC50 (K562) of 6.62.
With `COC(=O)Nc1nc2cc(C(=O)c3cccs3)ccc2[nH]1` [NOCODAZOLE] the Activity [4] was 22.3%, the Activity [5] was 64.4% and the pIC50 (RKO [6]) was < 5.00. The Activity [7] was 0.9%, the pIC50 [8] was 6.85 and the Activity [9] was 51.4%. For the same compound, the pEC50 [10] was 7.04, the Activity [11] was 93.2% and the Activity [12] was 10%. For the same compound, the Activity [13] was 25.7%, the Activity [14] was 9.9% and the Activity [15] was 64.6%. It also gave an Activity [16] of 26.1%, a pIC50 (L1210 [25]) of 7.30 and a pIC50 (P388 [1]) of 6.77. It also gave an Activity [17] of 6%, a pIC50 (L1210 [2]) of 7.05 and an Activity [18] of 64.2%. For the same compound, the Activity [19] was 25.7%, the Activity [20] was 24.8% and the pIC50 (P388 [3]) was 7.10. The Activity [21] was 11.1%, the Activity [22] was 10.6% and the Activity [23] was 65.2%. It also gave a pIC50 (MDR) of 7.15, a pIC50 (cells) of 7.40 and an Activity [24] of 23.6%.
In the case of `COc1ccc(CCOc2c3ccccc3cc3sccc23)cc1`, the IC50 (Tubulin) was > 10 µM and the pIC50 (K562) was 5.28.
With `COc1cc(/C=C2/c3ccccc3C(=O)c3ccsc32)cc(OC)c1OC` the IC50 (Tubulin) was 7.4 µM and the pIC50 (K562) was 6.22.
With `COc1ccc(COc2c3ccccc3cc3sccc23)cc1` the pIC50 (RKO [6]) was < 5.05, the pIC50 [8] was 6.33 and the pIC50 (RKO [26]) was 6.55. The IC50 (Tubulin) was 1.52 µM, the pIC50 (K562) was 6.60 and the pIC50 (NCI-H460) was 6.01. The pIC50 (SF-268) was 6.37 and the pIC50 (SK-OV-3) was 6.57.
Compound `COc1ccc(/C=C2/c3ccccc3C(=O)c3ccsc32)cc1O` has an IC50 (Tubulin) of 1.4 µM and a pIC50 (K562) of 6.64.
For `O=C1c2ccccc2/C(=C/c2ccc([N+](=O)[O-])cc2)c2sccc21`, the IC50 (Tubulin) was > 10 µM and the pIC50 (K562) was 6.14.
Compound `COc1cc(/C=C2/c3ccccc3C(=O)c3ccsc32)ccc1O` has an IC50 (Tubulin) of 0.88 µM and a pIC50 (K562) of 7.00.
